Experiments:
L1210 [1] = assay: Antitumor activity in the mice with intraperitoneal implanted L1210 lymphoid leukemia at the dose 75 mg/kg/day x 5 was determined as Survival time in days; Range is 14- >45 days; assay type: functional, Mus musculus
Method in brief: (§1)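 C3D2F1/J female mice (C3H/HeJ female × DBA/2J male), groups of six to eight, average weight 25 g. Inoculated ip with 1 × 10^6 L1210 ascites cells taken from DBA/2Ha donor mice bearing 3-5 day old tumors. Compounds were dissolved in 0.154 N NaOH, neutralized with 0.154 N HCl (final 0.9% NaCl), and given ip daily for 5 days from 24 h post-implant. Median survival T/C; ILS = (T/C − 1) × 100; 30-day survivors counted.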

L1210 [2] = assay: Antitumor activity in the mice with intraperitoneal implanted L1210 lymphoid leukemia at the dose 75 mg/kg/day x 5 was determined and number of animals survived on 30 th day were reported; 1/8; assay type: functional, Mus musculus; method in brief: as §1
L1210 [3] = assay: Antitumor activity in the mice with intraperitoneal implanted L1210 lymphoid leukemia at the dose 25 mg/kg/day x 5 was determined as percentage increase in the life span as compared with control tumor bearers; assay type: functional; settings: Mus musculus, L1210, ip
Method in brief: (§2)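 Female C3D2F1/J mice (C3H/HeJ × DBA/2J), groups of six to eight, average weight 25 g. Each mouse got 1 × 10^6 L1210 ascites cells ip, taken from DBA/2Ha donor mice bearing 3-5 day tumors. Compound was dissolved in 0.154 N NaOH and neutralized with 0.154 N HCl (final 0.9% NaCl). Dosed ip daily ×5, starting 24 h after implant. Recorded body weight change on day 8, survival range, median survival and 30-day survivors. ILS = (T/C − 1) × 100.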

L1210 [4] = assay: Antitumor activity in mice with intraperitoneal implanted L1210 lymphoid leukemia at the dose 50 mg/kg/day x 5 was determined as weight change (g/mouse) on 8th day; assay type: functional
Method in brief: (§3)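 C3D2F1/J female mice (C3H/HeJ × DBA/2J), groups of six to eight, average 25 g, inoculated ip with 1 × 10^6 L1210 ascites cells taken from DBA/2Ha donor mice carrying 3-5 day tumors. Compound dissolved in 0.154 N NaOH, then neutralized with 0.154 N HCl to give 0.9% NaCl. Given ip daily for 5 consecutive days starting 24 h after implantation. Body weight change per mouse recorded on day 8.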

L1210 [5] = assay: Antitumor activity in the mice with intraperitoneal implanted L1210 lymphoid leukemia at the dose 50 mg/kg/day x 5 was determined as percentage increase in the life span as compared with control tumor bearers; assay type: functional; settings: Mus musculus, L1210, ip; method in brief: as §1
L1210 [6] = assay: Antitumor activity in mice with intraperitoneal implanted L1210 lymphoid leukemia at the dose 75 mg/kg/day x 5 was determined as weight change (g/mouse) on 8th day; assay type: functional; method in brief: as §3
L1210 [7] = assay: Antitumor activity in the mice with intraperitoneal implanted L1210 lymphoid leukemia at the dose 50 mg/kg/day x 5 was determined and number of animals survived on 30 th day were reported; 0/8; assay type: functional, Mus musculus; method in brief: as §2
L1210 [8] = assay: Antitumor activity in mice with intraperitoneal implanted L1210 lymphoid leukemia at the dose 25 mg/kg/day x 5 was determined as weight change (g/mouse) on 8th day; assay type: functional; method in brief: as §3
L1210 [9] = assay: Antitumor activity in the mice with intraperitoneal implanted L1210 lymphoid leukemia at the dose 75 mg/kg/day x 5 was determined as percentage increase in the life span as compared with control tumor bearers; assay type: functional; settings: Mus musculus, L1210, ip; method in brief: as §1
L1210 [10] = assay: Antitumor activity in the mice with intraperitoneal implanted L1210 lymphoid leukemia at the dose of 50 mg/kg/day x 5 was determined as mean survival of treated group compared to untreated; 19/8; assay type: functional, Mus musculus; method in brief: as §1
L1210 [11] = assay: Antitumor activity in the mice with intraperitoneal implanted L1210 lymphoid leukemia at the dose 25 mg/kg/day x 5 was determined and number of animals survived on 30 th day were reported; 0/8; assay type: functional, Mus musculus; method in brief: as §2
L1210 [12] = assay: Antitumor activity in the mice with intraperitoneal implanted L1210 lymphoid leukemia at the dose of 75 mg/kg/day x 5 was determined as mean survival of treated group compared to untreated; 18.5/9.5; assay type: functional, Mus musculus
L1210 [13] = assay: Antitumor activity in the mice with intraperitoneal implanted L1210 lymphoid leukemia at the dose 25 mg/kg/day x 5 was determined as Survival time in days; Range is 8-21 days; assay type: functional, Mus musculus; method in brief: as §2
L1210 [14] = assay: Antitumor activity in the mice with intraperitoneal implanted L1210 lymphoid leukemia at the dose of 25 mg/kg/day x 5 was determined as mean survival of treated group compared to untreated; 16/8.5; assay type: functional, Mus musculus; method in brief: as §1
L1210 [15] = assay: Antitumor activity in the mice with intraperitoneal implanted L1210 lymphoid leukemia at the dose 50 mg/kg/day x 5 was determined as Survival time in days; Range is 17-24 days; assay type: functional, Mus musculus; method in brief: as §2
L1210 [16] = assay: In Vitro evaluation for the antiproliferative activity by observing the growth inhibition of L1210 lymphoid leukemia cells in culture at 72 hour; assay type: functional, Mus musculus
Method in brief: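 Growth of L1210 lymphoid leukemia cells in culture measured by Trypan blue exclusion of viable cells after 72 h of drug exposure. ED50 is the concentration giving 50% growth inhibition. In some runs the compound was first preincubated in medium at 37 °C for 24 or 48 h before the assay.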

L1210 [17] = assay: Antitumor activity in the mice with intraperitoneal implanted L1210 lymphoid leukemia at the dose 9.2 and 12.6 mg/kg/day x 5 was determined and number of animals survived on 30 th day were reported; 0/6; assay type: functional, Mus musculus; method in brief: as §1
L1210 [18] = assay: Antitumor activity in mice with intraperitoneal implanted L1210 lymphoid leukemia at the dose 9.2 and 12.6 mg/kg/day x 5 was determined as weight change (g/mouse) on 8th day; assay type: functional; method in brief: as §2
L1210 [19] = assay: Antitumor activity in the mice with intraperitoneal implanted L1210 lymphoid leukemia at the dose 9.2 and 12.6 mg/kg/day x 5 was determined as percentage increase in the life span as compared with control tumor bearers; assay type: functional, Mus musculus; method in brief: as §1
L1210 [20] = assay: Antitumor activity in mice with intraperitoneal implanted L1210 lymphoid leukemia at the dose 19.1 and 26 mg/kg/day x 5 was determined as weight change (g/mouse) on 8th day; assay type: functional; method in brief: as §2
L1210 [21] = assay: Antitumor activity in the mice with intraperitoneal implanted L1210 lymphoid leukemia at the dose of 19.1 and 26 mg/kg/day x 5 was determined as mean survival of treated group compared to untreated; 10.5/10; assay type: functional, Mus musculus; method in brief: as §1
L1210 [22] = assay: Antitumor activity in the mice with intraperitoneal implanted L1210 lymphoid leukemia at the dose 19.1 and 26 mg/kg/day x 5 was determined and number of animals survived on 30 th day were reported; 0/8; assay type: functional, Mus musculus; method in brief: as §2
L1210 [23] = assay: Antitumor activity in the mice with intraperitoneal implanted L1210 lymphoid leukemia at the dose 9.2 and 12.6 mg/kg/day x 5 was determined as Survival time in days; Range is 13-23 days; assay type: functional, Mus musculus; method in brief: as §1
L1210 [24] = assay: Antitumor activity in the mice with intraperitoneal implanted L1210 lymphoid leukemia at the dose of 9.2 and 12.6 mg/kg/day x 5 was determined as mean survival of treated group compared to untreated; 16.5/11; assay type: functional, Mus musculus
L1210 [25] = assay: Antitumor activity in the mice with intraperitoneal implanted L1210 lymphoid leukemia at the dose 19.1 and 26 mg/kg/day x 5 was determined as Survival time in days; Range is 9-12 days; assay type: functional, Mus musculus; method in brief: as §2
L1210 [26] = assay: Antitumor activity in the mice with intraperitoneal implanted L1210 lymphoid leukemia at the dose 19.1 and 26 mg/kg/day x 5 was determined as percentage increase in the life span as compared with control tumor bearers; assay type: functional, Mus musculus; method in brief: as §2

Question: Which Survival time (L1210 [1]) does the source give for C[C@]12CC[C@H]3[C@@H](CCC4=CC(=O)CC[C@@]43C)[C@@H]1CC[C@@H]2C(=O)COP(=O)(O)OC[C@H]1O[C@@H](n2ccc(N)nc2=O)[C@@H](O)[C@@H]1O here?
Answer: 14 days

Question: And the Survivors (L1210 [2])?
Answer: 1

Question: And the ILS at 25 mg/kg/day (L1210 [3])?
Answer: 88%

Question: And the Weight change (L1210 [4])?
Answer: -0.94 g mouse-1

Question: What about the ILS at 50 mg/kg/day (L1210 [5]) of the same molecule?
Answer: 138%

Question: And the Weight change (L1210 [6])?
Answer: -0.09 g mouse-1

Question: What about the Survivors (L1210 [7]) of the same molecule?
Answer: 0

Question: What about the Weight change (L1210 [8]) of the same molecule?
Answer: -0.54 g mouse-1

Question: What about the ILS at 75 mg/kg/day (L1210 [9]) of the same molecule?
Answer: 95%

Question: And the T/C (L1210 [10])?
Answer: 19

Question: What about the Survivors (L1210 [11]) of the same molecule?
Answer: 0

Question: What about the T/C (L1210 [12]) of the same molecule?
Answer: 18.5

Question: And the Survival time (L1210 [13])?
Answer: 8 days

Question: What about the T/C (L1210 [14]) of the same molecule?
Answer: 16

Question: And the Survival time (L1210 [15])?
Answer: 17 days

Question: And the “ED 50” value (L1210 [16])?
Answer: 50 nM

Question: For C[C@]12CC[C@H]3[C@@H](CCC4=CC(=O)CC[C@@]43C)[C@@H]1CC[C@@H]2C(=O)O.Nc1ccn([C@@H]2O[C@H](CO)[C@@H](O)[C@@H]2O)c(=O)n1, which Survivors (L1210 [17]) is on record?
Answer: 0

Question: What about the Weight change (L1210 [18]) of the same molecule?
Answer: -3.58 g mouse-1

Question: What about the ILS (L1210 [19]) of the same molecule?
Answer: 50%

Question: What about the Weight change (L1210 [20]) of the same molecule?
Answer: -4.25 g mouse-1

Question: What about the T/C (L1210 [21]) of the same molecule?
Answer: 10.5

Question: And the Survivors (L1210 [22])?
Answer: 0

Question: And the Survival time (L1210 [23])?
Answer: 13 days

Question: What about the T/C (L1210 [24]) of the same molecule?
Answer: 16.5

Question: What about the Survival time (L1210 [25]) of the same molecule?
Answer: 9 days

Question: What about the ILS (L1210 [26]) of the same molecule?
Answer: 5%

Source: ChEMBL document CHEMBL1121364, “Nucleoside conjugates as potential antitumor agents. 3. Synthesis and antitumor activity of 1-(beta-D-arabinofuranosyl)cytosine conjugates of corticosteroids” (1980)
